Holding throughout (format): functional
The test system of assay [1] is Enterovirus. In words: Minimum inhibitory concentration against rhinovirus serotype 1A. Put shortly: (§1)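 Rhinovirus minimum inhibitory concentration (MIC) determined in a plaque reduction assay in cell culture, testing each serotype separately.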
Assay [2] has as its system Enterovirus. Kind of assay: In vitro anti-rhinovirus activity was measured as mean MIC for five serotypes, HRV-1A, -2, -22, -41, and -50. Put shortly:
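Mean of plaque-reduction-assay MICs across five rhinovirus serotypes (HRV-1A, -2, -22, -41, -50), chosen to represent a range of sensitivity to this compound class.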

The subject of assay [3] is Enterovirus. In words: Concentration required to inhibit 80 percent rhinovirus cell culture. In short, it runs like this: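 MIC80 is the concentration that inhibits 80% of the rhinovirus serotypes tested. It is derived from per-serotype MICs measured by plaque reduction assay.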
Assay [4] has as its system Enterovirus. Kind of assay: Minimum inhibitory concentration against rhinovirus serotype 50. In short, it runs like this: as §1
Assay [5] has as its system Enterovirus. In words: Minimum inhibitory concentration against rhinovirus serotype 15. To be noted: Enterovirus; read-out: MIC. Put shortly: as §1
Assay [6] deals with Enterovirus. In words: Minimum inhibitory concentration against rhinovirus serotype 89. In short, it runs like this: as §1
Assay [7] concerns Enterovirus. Kind of assay: Minimum inhibitory concentration against rhinovirus serotype 86. In short, it runs like this:
as §1

For assay [8], the system named is Enterovirus. Kind of assay: (§2) In vitro anti-rhinovirus activity was measured as maximum testable levels - highest concentration of compound which causes no apparent effect on the cell monolayers.
The subject of assay [9] is Enterovirus. Kind of assay: Minimum inhibitory concentration against rhinovirus serotype 30. In short, it runs like this: as §1
Assay [10] relates to Enterovirus. In words: Minimum inhibitory concentration against rhinovirus serotype 41. In short, it runs like this:
as §1

The subject of assay [11] is Enterovirus. Kind of assay: Minimum inhibitory concentration against rhinovirus serotype 67. Put shortly:
as §1

The subject of assay [12] is Enterovirus. In words: Minimum inhibitory concentration against rhinovirus serotype 21. In short, it runs like this:
as §1

The subject of assay [13] is Enterovirus. In words: Minimum inhibitory concentration against rhinovirus serotype 6. In short, it runs like this: as §1
Assay [14] has as its system Enterovirus. Kind of assay: Minimum inhibitory concentration against rhinovirus serotype 25. Put shortly: as §1
Assay [15] has as its system Enterovirus. The assay is described as §2. The source holds these as a separate data set.

Converted amounts (≈) assume the structure as drawn. “And” between values parts separate entries of the source, which are not always exact repeats. Identical values can stand only once. The source made the active and inactive calls. The rule behind the calls is not given here.

As for `Cc1cc(CCCCCOc2c(Cl)cc(C3=NCCO3)cc2[N+](=O)[O-])on1`, the MIC in assay [1] is 0.07 µM (≈ 0.0276 µg/mL); in assay [2], 1.35 µM (≈ 0.532 µg/mL); in assay [4], 0.2 µM (≈ 0.0788 µg/mL); in assay [5], 0.2 µM (≈ 0.0788 µg/mL); in assay [6], 0.02 µM (≈ 0.00788 µg/mL); in assay [7], 0.4 µM (≈ 0.158 µg/mL). For the same compound, the MIC in assay [8] worked out at 1.4 µM (≈ 0.551 µg/mL); in assay [9] (Enterovirus, read-out: MIC), 0.05 µM (≈ 0.0197 µg/mL); in [10], 3 µM (≈ 1.18 µg/mL); in assay [11] (Enterovirus, read-out: MIC) it was 0.3 µM (≈ 0.118 µg/mL). For the same compound, in assay [3], the MIC80 worked out at 0.5 µM (≈ 0.197 µg/mL).
`Cc1cc(CCCCCOc2c(F)cc(C3=NCCO3)cc2F)on1`: the MIC was 0.13 µM (≈ 0.0455 µg/mL) in [1]; 2.69 µM (≈ 0.942 µg/mL) in [2]; 0.08 µM (≈ 0.028 µg/mL) in [12] (Enterovirus, read-out: MIC); 1.1 µM (≈ 0.385 µg/mL) in assay [13]; 0.1 µM (≈ 0.035 µg/mL) in assay [4]; 0.5 µM (≈ 0.175 µg/mL) in assay [5]. Also, the MIC in [8] is 2.7 µM (≈ 0.946 µg/mL); in assay [9] it was 0.5 µM and 0.2 µM; in assay [10], 2.3 µM (≈ 0.806 µg/mL); in assay [11], 0.1 µM (≈ 0.035 µg/mL); in assay [11] (Enterovirus, read-out: MIC), 0.12 µM (≈ 0.042 µg/mL); in assay [14], 6.6 µM (≈ 2.31 µg/mL). This compound showed an MIC80 in [3] of 1.9 µM (≈ 0.666 µg/mL).
Regarding `Cc1cc(CCCCCOc2c(C)cc(C3=NCCO3)cc2C)on1`, the MIC in [1] was found to be 0.02 µM (≈ 0.00685 µg/mL); in assay [2], 0.78 µM (≈ 0.267 µg/mL); in [12] it was 0.5 µM (≈ 0.171 µg/mL); in assay [12] (Enterovirus, read-out: MIC), 0.7 µM (≈ 0.24 µg/mL); in [13], 1.2 µM (≈ 0.411 µg/mL); in assay [13] (Enterovirus, read-out: MIC), 2.4 µM (≈ 0.822 µg/mL). For the same compound, the MIC is 0.2 µM (≈ 0.0685 µg/mL) in assay [4]; 0.4 µM (≈ 0.137 µg/mL) in [5]; 0.05 µM (≈ 0.0171 µg/mL) in assay [7]; 0.8 µM (≈ 0.274 µg/mL) in assay [8]; 0.2 µM (≈ 0.0685 µg/mL) in assay [9] (Enterovirus, read-out: MIC); 1.6 µM (≈ 0.548 µg/mL) in [10]. In addition, the MIC80 in [3] amounted to 1.3 µM (≈ 0.445 µg/mL).
With `CCc1cc(C2=NCCO2)cc(C)c1OCCCCCc1cc(C)no1`, the MIC in [2] came out at 5.18 µM (≈ 1.85 µg/mL); in [15] (Enterovirus, read-out: MIC) it was 35 µM (≈ 12.5 µg/mL).
In the case of `Cc1cc(CCCCCOc2ccc(C3=NCCO3)cc2)on1`, the MIC in assay [1] amounted to 1.1 µM (≈ 0.346 µg/mL); in [2] it was 5.16 µM (≈ 1.62 µg/mL); in assay [12] (Enterovirus, read-out: MIC), 1.2 µM (≈ 0.377 µg/mL); in [13] it was 0.9 µM (≈ 0.283 µg/mL); in assay [13] (Enterovirus, read-out: MIC), 0.7 µM (≈ 0.22 µg/mL); in assay [5], 1.5 µM (≈ 0.472 µg/mL). Further, the MIC in assay [8] was 5.2 µM (≈ 1.63 µg/mL); in assay [9] (Enterovirus, read-out: MIC) it was 0.3 µM (≈ 0.0943 µg/mL); in assay [10] it was 15 µM (≈ 4.72 µg/mL); in assay [11] (Enterovirus, read-out: MIC) it was 0.4 µM (≈ 0.126 µg/mL); in assay [15], 7 µM (≈ 2.2 µg/mL); in assay [15] (Enterovirus, read-out: MIC), 9.9 µM (≈ 3.11 µg/mL). Moreover, the MIC result in [12] and in assay [6] was “inactive” each time. Also, the MIC80 in assay [3] stood at 7 µM (≈ 2.2 µg/mL).
Take `Cc1cc(CCCCCOc2c(Cl)cc(C3=NCCO3)cc2C(F)(F)F)on1`: the MIC in [1] was 0.2 µM (≈ 0.0834 µg/mL); in [2], 0.54 µM (≈ 0.225 µg/mL); in [4], 0.2 µM (≈ 0.0834 µg/mL); in assay [5] it was 0.4 µM (≈ 0.167 µg/mL); in assay [6], 0.05 µM (≈ 0.0208 µg/mL); in assay [7], 1.3 µM (≈ 0.542 µg/mL). Also, the MIC was 0.5 µM (≈ 0.208 µg/mL) in assay [8]; 0.2 µM (≈ 0.0834 µg/mL) in assay [9] (Enterovirus, read-out: MIC); 0.8 µM (≈ 0.333 µg/mL) in assay [10]; 1 µM (≈ 0.417 µg/mL) in assay [11] (Enterovirus, read-out: MIC). The compound also displayed an MIC80 in [3] of 1.3 µM (≈ 0.542 µg/mL).

The record behind these values is ChEMBL document CHEMBL1124399, “Synthesis and structure-activity studies of some disubstituted phenylisoxazoles against human picornavirus” (J Med Chem, 1989).
